Laboratory results taken from article PMC5800871 (European journal of medicinal chemistry, 2017).
Counter-ions that a name gives are not always drawn.

Assays:
Assay type in all cases: in vitro ADME
[1] = target: T1, CYP1A2 (Homo sapiens, UniProt P05177); assay: Cytochrome P450 inhibition assay, CYP1A2; details: CYP activity as % of control, 10 μM, human liver microsomes
T1 sequence (P05177 1-516): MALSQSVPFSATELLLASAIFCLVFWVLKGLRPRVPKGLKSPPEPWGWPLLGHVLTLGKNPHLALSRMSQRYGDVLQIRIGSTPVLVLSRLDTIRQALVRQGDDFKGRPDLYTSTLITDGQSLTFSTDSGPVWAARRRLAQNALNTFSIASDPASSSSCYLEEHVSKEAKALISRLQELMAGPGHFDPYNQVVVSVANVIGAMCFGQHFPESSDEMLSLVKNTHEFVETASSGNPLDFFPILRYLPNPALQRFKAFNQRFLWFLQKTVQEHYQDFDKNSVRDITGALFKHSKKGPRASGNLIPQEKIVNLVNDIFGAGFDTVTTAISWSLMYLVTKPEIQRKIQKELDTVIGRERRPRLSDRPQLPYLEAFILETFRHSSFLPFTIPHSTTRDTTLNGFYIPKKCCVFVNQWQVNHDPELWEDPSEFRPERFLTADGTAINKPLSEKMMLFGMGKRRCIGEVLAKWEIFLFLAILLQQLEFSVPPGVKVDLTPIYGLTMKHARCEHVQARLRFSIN

[2] = target: CYP2C9 (Homo sapiens, UniProt P11712); assay: Cytochrome P450 inhibition assay, CYP2C9; details: CYP activity as % of control, 10 μM, human liver microsomes
[3] = target: CYP2C19 (Homo sapiens, UniProt P33261); assay: Cytochrome P450 inhibition assay, CYP2C19; details: CYP activity as % of control, 10 μM, human liver microsomes
[4] = target: CYP2D6 (Homo sapiens, UniProt P10635); assay: Cytochrome P450 inhibition assay, CYP2D6; details: CYP activity as % of control, 10 μM, human liver microsomes
[5] = system: CYP 3A4; assay: Cytochrome P450 inhibition assay, CYP3A4; details: CYP activity as % of control, 10 μM, human liver microsomes
[6] = Liver microsomal stability, human; details: 1 μM, 0.5 mg/mL microsomal protein, NADPH, 37 °C
In short: (§1)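 Liver microsomes (human pool of 150 donors; dog, rat, mouse) at 0.5 mg/mL protein in 100 mM phosphate buffer pH 7.4 with test compound at 1 μM final, 37 °C. Started with NADPH regeneration system and stopped with ice-cold acetonitrile at 0 and 30 min. Supernatant analysed by LC-MS/MS. Percent parent remaining from peak areas against the 0 min sample (100 %), stopped before NADPH addition.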

[7] = Liver microsomal stability, dog; details: 1 μM, 0.5 mg/mL microsomal protein, NADPH, 37 °C
In short: as §1

[8] = Liver microsomal stability, rat; details: 1 μM, 0.5 mg/mL microsomal protein, NADPH, 37 °C
In short: as §1

[9] = Liver microsomal stability, mouse; details: 1 μM, 0.5 mg/mL microsomal protein, NADPH, 37 °C
In short: as §1

Sequence of CYP2C19 (P33261 whole entry): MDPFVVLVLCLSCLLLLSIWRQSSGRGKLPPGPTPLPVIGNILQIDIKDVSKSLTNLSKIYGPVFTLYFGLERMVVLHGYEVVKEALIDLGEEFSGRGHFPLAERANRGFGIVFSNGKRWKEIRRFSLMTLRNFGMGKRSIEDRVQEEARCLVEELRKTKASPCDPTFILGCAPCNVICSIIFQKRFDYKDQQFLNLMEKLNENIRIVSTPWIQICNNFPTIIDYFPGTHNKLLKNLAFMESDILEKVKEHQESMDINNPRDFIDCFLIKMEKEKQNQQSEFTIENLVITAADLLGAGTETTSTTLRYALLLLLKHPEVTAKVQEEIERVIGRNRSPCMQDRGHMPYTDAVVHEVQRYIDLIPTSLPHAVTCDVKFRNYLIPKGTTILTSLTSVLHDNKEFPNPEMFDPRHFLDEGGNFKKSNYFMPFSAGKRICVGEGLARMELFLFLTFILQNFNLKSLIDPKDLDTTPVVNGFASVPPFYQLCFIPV
Sequence of CYP2C9 (P11712 whole entry): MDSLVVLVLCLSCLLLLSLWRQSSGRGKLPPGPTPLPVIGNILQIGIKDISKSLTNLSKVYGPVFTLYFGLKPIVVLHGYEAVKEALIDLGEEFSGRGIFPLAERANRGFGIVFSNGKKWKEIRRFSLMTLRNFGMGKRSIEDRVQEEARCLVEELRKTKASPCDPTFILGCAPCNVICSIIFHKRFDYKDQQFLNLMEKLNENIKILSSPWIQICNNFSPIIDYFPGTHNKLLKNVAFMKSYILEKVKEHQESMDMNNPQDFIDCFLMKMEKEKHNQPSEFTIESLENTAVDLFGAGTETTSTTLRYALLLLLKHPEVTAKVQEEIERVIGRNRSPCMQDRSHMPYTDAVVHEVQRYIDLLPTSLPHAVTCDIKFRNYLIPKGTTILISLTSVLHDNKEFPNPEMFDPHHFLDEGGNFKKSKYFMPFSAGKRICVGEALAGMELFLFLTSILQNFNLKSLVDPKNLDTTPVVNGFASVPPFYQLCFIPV
Sequence of CYP2D6 (P10635 whole entry): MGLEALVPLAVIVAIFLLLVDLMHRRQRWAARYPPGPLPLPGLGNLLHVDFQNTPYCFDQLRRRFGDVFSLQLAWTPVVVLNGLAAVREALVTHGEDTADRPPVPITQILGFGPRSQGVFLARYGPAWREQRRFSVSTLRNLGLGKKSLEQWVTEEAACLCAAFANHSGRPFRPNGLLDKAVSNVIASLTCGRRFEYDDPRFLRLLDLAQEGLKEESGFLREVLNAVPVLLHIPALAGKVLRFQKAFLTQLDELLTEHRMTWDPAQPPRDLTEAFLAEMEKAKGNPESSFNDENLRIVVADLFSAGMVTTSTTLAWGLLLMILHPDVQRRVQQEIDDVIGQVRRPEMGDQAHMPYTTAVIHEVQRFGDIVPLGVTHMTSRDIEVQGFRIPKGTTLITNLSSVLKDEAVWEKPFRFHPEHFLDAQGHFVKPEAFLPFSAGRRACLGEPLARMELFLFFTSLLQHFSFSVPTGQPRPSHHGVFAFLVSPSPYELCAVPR

Row | SMILES | Cytochrome P450 inhibition (% of control) 1A2 [1] | Cytochrome P450 inhibition (% of control) 2C9 [2] | Cytochrome P450 inhibition (% of control) 2C19 [3] | Cytochrome P450 inhibition (% of control) 2D6 [4] | Cytochrome P450 inhibition (% of control) 3A4 [5] | Liver microsomal stability (% remaining after 30 min) Human [6] | Liver microsomal stability (% remaining after 30 min) Dog [7] | Liver microsomal stability (% remaining after 30 min) Rat [8] | Liver microsomal stability (% remaining after 30 min) Mouse [9]
1 | C=CC(=O)Nc1cc(Nc2nccc(Nc3ccccc3S(=O)(=O)C(C)C)n2)c(OC)cc1N(C)CCN(C)C [Compound 7a, N-(2-((2-(Dimethylamino)ethyl)(methyl)amino)-5-((4-((2-(isopropylsulfonyl)phenyl)amino)pyrimidin-2-yl)amino)-4-methoxyphenyl)acrylamide] | 80 % of control | 90 % of control | 87 % of control | 67 % of control | 40 % of control | 5 % remaining after 30 min | 48 % remaining after 30 min | 22 % remaining after 30 min | 8 % remaining after 30 min
2 | C=CC(=O)Nc1cc(Nc2ncc(F)c(Nc3ccccc3S(=O)(=O)C(C)C)n2)c(OC)cc1N(C)CCN(C)C [Compound 7b, N-(2-((2-(Dimethylamino)ethyl)(methyl)amino)-5-((5-fluoro-4-((2-(isopropylsulfonyl)phenyl)amino)pyrimidin-2-yl)amino)-4-methoxyphenyl)acrylamide] | 91 % of control | 94 % of control | 93 % of control | 95 % of control | 51 % of control | 26 % remaining after 30 min | 27 % remaining after 30 min | 11 % remaining after 30 min | 15 % remaining after 30 min
3 | C=CC(=O)Nc1cc(Nc2ncc(I)c(Nc3ccccc3S(=O)(=O)C(C)C)n2)c(OC)cc1N(C)CCN(C)C [Compound 7d, N-(2-((2-(Dimethylamino)ethyl)(methyl)amino)-5-((5-iodo-4-((2-(isopropylsulfonyl)phenyl)amino)pyrimidin-2-yl)amino)-4-methoxyphenyl)acrylamide] | 81 % of control | 88 % of control | 86 % of control | 82 % of control | 47 % of control | 14 % remaining after 30 min | 19 % remaining after 30 min | 14 % remaining after 30 min | 10 % remaining after 30 min
4 | C=CC(=O)Nc1cc(Nc2nccc(Nc3ccccc3P(C)(C)=O)n2)c(OC)cc1N(C)CCN(C)C [Compound 7e, N-(2-((2-(Dimethylamino)ethyl)(methyl)amino)-5-((4-((2-(dimethylphosphoryl)phenyl)amino)pyrimidin-2-yl)amino)-4-methoxyphenyl)acrylamide trifluoroacetate salt] | 84 % of control | 90 % of control | >100 % of control | 87 % of control | 89 % of control | 70 % remaining after 30 min | 73 % remaining after 30 min | 78 % remaining after 30 min | 76 % remaining after 30 min
5 | C=CC(=O)Nc1cc(Nc2ncc(Cl)c(Nc3ccccc3P(C)(C)=O)n2)c(OC)cc1N(C)CCN(C)C [Compound 7g, N-(5-((5-Chloro-4-((2-(dimethylphosphoryl)phenyl)amino)pyrimidin-2-yl)amino)-2-((2-(dimethylamino)ethyl)(methyl)amino)-4-methoxyphenyl)acrylamide trifluoroacetate salt] | 93 % of control | >100 % of control | – | – | 91 % of control | 61 % remaining after 30 min | – | 76 % remaining after 30 min | 66 % remaining after 30 min
6 | C=CC(=O)Nc1cc(Nc2ncc(I)c(Nc3ccccc3P(C)(C)=O)n2)c(OC)cc1N(C)CCN(C)C [Compound 7h, N-(2-((2-(Dimethylamino)ethyl)(methyl)amino)-5-((4-((2-(dimethylphosphoryl)phenyl)amino)-5-iodopyrimidin-2-yl)amino)-4-methoxyphenyl)acrylamide trifluoroacetate salt] | 91 % of control | >100 % of control | – | – | 88 % of control | 65 % remaining after 30 min | – | 81 % remaining after 30 min | –
7 | C=CC(=O)Nc1cc(Nc2nccc(Nc3ccccc3S(=O)(=O)N(C)C)n2)c(OC)cc1N(C)CCN(C)C [Compound 7i, N-(2-((2-(Dimethylamino)ethyl)(methyl)amino)-5-((4-((2-(N,N-dimethylsulfamoyl)phenyl)amino)pyrimidin-2-yl)amino)-4-methoxyphenyl)acrylamide] | 82 % of control | 88 % of control | – | – | – | 10 % remaining after 30 min | – | – | 5 % remaining after 30 min
8 | C=CC(=O)Nc1cc(Nc2ncc(F)c(Nc3ccccc3S(=O)(=O)N(C)C)n2)c(OC)cc1N(C)CCN(C)C [Compound 7j, N-(2-((2-(Dimethylamino)ethyl)(methyl)amino)-5-((4-((2-(N,N-dimethylsulfamoyl)phenyl)amino)-5-fluoropyrimidin-2-yl)amino)-4-methoxyphenyl)acrylamide] | >100 % of control | – | 91 % of control | >100 % of control | – | – | – | 7 % remaining after 30 min | 10 % remaining after 30 min
9 | C=CC(=O)Nc1cc(Nc2ncc(Cl)c(Nc3ccccc3S(=O)(=O)N(C)C)n2)c(OC)cc1N(C)CCN(C)C [Compound 7k, N-(5-((5-Chloro-4-((2-(N,N-dimethylsulfamoyl)phenyl)amino)pyrimidin-2-yl)amino)-2-((2-(dimethylamino)ethyl)(methyl)amino)-4-methoxyphenyl)acrylamide] | – | – | – | – | – | – | 31 % remaining after 30 min | – | –
10 | C=CC(=O)Nc1cc(Nc2ncc(I)c(Nc3ccccc3S(=O)(=O)N(C)C)n2)c(OC)cc1N(C)CCN(C)C [Compound 7l, N-(2-((2-(Dimethylamino)ethyl)(methyl)amino)-5-((4-((2-(N,N-dimethylsulfamoyl)phenyl)amino)-5-iodopyrimidin-2-yl)amino)-4-methoxyphenyl)acrylamide] | – | – | – | – | – | – | – | 12 % remaining after 30 min | 12 % remaining after 30 min
